According to paper PMC4409664 (Cell, 2015):

Key:
Format in all cases: binding
human TTR = assay: RBP-TTR coimmunoprecipitation from HeLa conditioned media; settings: HeLa cotransfected, HA immunoprecipitates
Procedure, shortened: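 HeLa cells cotransfected with myc-tagged TTR plus wild-type or mutant N-terminal HA-tagged human RBP plasmids. Secreted RBP complexes pulled from conditioned media with anti-HA agarose beads and washed in PBS. Western blot of immunoprecipitates probed first for TTR, then for HA.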

[1] = In vitro retinol titration by fluorescence enhancement; settings: read-out: Kd for retinol; apo-RBP^HA, PBS, fluorescence ex 330 nm, em 460 nm
Procedure, shortened: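 Apo RBP-HA was immunopurified from serum-free HeLa conditioned medium, eluted with HA peptide, dialyzed into PBS and checked for homogeneity by gel. Equal amounts of protein (380 nM) were loaded with fresh all-trans retinol (0 to 5 µM) for 1 hr in PBS. Retinol fluorescence enhancement (ex 330, em 460 nm) was read on a microplate reader. Parallel runs used PBS with 0.1% phosphatidylcholine vesicles.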

STRA6 = target: T1, STRA6 (Homo sapiens, UniProt Q9BX79); assay: STRA6-RBP equilibrium and kinetic analysis by ELISA on STRA6+ HEK293T cells; settings: read-out: Kd for STRA6, apo RBP^HA, 90 min at 37°C
T1 sequence (Q9BX79 1-667): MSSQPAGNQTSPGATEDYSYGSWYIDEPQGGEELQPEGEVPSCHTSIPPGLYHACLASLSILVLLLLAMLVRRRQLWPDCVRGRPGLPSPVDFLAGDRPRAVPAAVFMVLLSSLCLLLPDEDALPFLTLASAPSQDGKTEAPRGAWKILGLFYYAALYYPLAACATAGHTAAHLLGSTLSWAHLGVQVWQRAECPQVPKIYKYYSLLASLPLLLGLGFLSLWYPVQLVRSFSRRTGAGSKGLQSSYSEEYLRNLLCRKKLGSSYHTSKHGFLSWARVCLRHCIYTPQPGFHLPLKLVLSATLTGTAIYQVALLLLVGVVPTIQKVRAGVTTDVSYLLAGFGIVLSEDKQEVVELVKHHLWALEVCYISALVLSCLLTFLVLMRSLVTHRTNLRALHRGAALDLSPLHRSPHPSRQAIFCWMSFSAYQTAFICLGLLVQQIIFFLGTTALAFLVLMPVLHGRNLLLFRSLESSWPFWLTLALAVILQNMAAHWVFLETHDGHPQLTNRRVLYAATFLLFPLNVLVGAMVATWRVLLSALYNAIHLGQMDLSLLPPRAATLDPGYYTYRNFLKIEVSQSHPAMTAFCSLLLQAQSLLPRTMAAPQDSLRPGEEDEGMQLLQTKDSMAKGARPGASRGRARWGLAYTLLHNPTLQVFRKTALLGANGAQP
Procedure, shortened: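 Cells transfected with STRA6myc or vector were grown on poly-D-lysine. They were incubated 90 min at 37°C with medium containing 0–80 µg/mL apo RBP-HA and 0.5% BSA, washed in ice-cold HBSS, and bound RBP was eluted with 25 mM glycine HBSS pH 3. RBP was quantified by ELISA, with control-cell binding subtracted. Kd came from isotherms and reciprocal plots. TTR affinity was measured by SPR, running a TTR series over captured apo His-RBP.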

For serum retinol binding protein [WT], the “interaction with human TTR in coimmunoprecipitation” value (human TTR) was “interacted strongly”, the Kd [1] was ~80 nM and the Kd (STRA6) was 59 nM.
